From ChEMBL document CHEMBL3792272, “Discovery of Potent and Orally Active Lipoprotein-Associated Phospholipase A2 (Lp-PLA2) Inhibitors as a Potential Therapy for Diabetic Macular Edema” (J Med Chem, 2016)

Columns and labels:
Format in all cases: ADME, organism-based
[1] = AUC (0 to 24 hrs) in Sprague-Dawley rat at 10 mg/kg, iv after 5 mins to 24 hrs by LC-MS/MS analysis; design: time < 24 hr, dose 10 mg/kg, route intravenous; settings: in vivo
Procedure, shortened: (§1)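 Male SD rats, n=5 per group, single iv bolus: 5 mg/kg in 5% DMSO/5% Tween-80 in saline, or 10 mg/kg tartrate salt in water. Plasma sampled predose and at 5, 15, 30 min and 1, 3, 5, 7, 24 h. Drug measured by LC-MS. Parameters by noncompartmental analysis of mean concentrations.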

[2] = Volume of distribution at steady state in Sprague-Dawley rat at 10 mg/kg, iv after 5 mins to 24 hrs by LC-MS/MS analysis; settings: in vivo, read-out: Vdss; procedure, shortened: as §1
[3] = AUC (0 to 24 hrs) in Sprague-Dawley rat at 50 mg/kg, po after 0.5 to 24 hrs by LC-MS/MS analysis; design: time < 24 hr, dose 50 mg/kg, route oral; settings: in vivo
[4] = Cmax in Sprague-Dawley rat at 50 mg/kg, po after 0.5 to 24 hrs by LC-MS/MS analysis; design: dose 50 mg/kg, route oral; settings: in vivo
[5] = Tmax in Sprague-Dawley rat at 50 mg/kg, po after 0.5 to 24 hrs by LC-MS/MS analysis; settings: in vivo

AUC(0-t) at 24 h [1]: 1200 ng·h/mL | Vd [2]: 34.4 L/kg | AUC(0-t) at 24 h [3]: 1300 ng·h/mL | Cmax [4]: 115 ng/mL | Tmax [5]: 4.2 h
Compound: CCN(CC)CCN(Cc1ccc(-c2ccc(C(F)(F)F)cc2)cc1)C(=O)Cn1c(SCc2ccc(F)cc2)nc(=O)c2c1CCC2 [DARAPLADIB]
